Assay results: ChEMBL document CHEMBL4513216, “Probing the Open Global Health Chemical Diversity Library for Multistage-Active Starting Points for Next-Generation Antimalarials” (ACS Infect Dis, 2020)

assay: Toxicity liver stage against HepG2, at 10uM; type: cell-based; design: test concentration 10 uM, cell line HepG2-A16-CD81EGFP; details: human, HepG2-A16-CD81EGFP cells; read-out: INHIBITION
Outline: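 Uninfected HepG2-A16-CD81EGFP cells, 3 × 10^3 per well, 1536-well, plated on prespotted compound at 10 μM final, parasite-free screening media added to match infected plates; puromycin 10 μM positive, DMSO 0.5% negative; run in parallel with 48 h PbLuc assay at 37 °C, 5% CO2; viability by CellTiter-Glo luminescence, normalized to controls.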

SMILES	cytotoxicity at 10 µM
Fc1ccc(OCc2nnc([C@H]3CCN(Cc4cccnc4)C3)o2)cc1	-5.72%
N#Cc1ccc(CN2C[C@@H]3OCC(=O)N(CC(N)=O)[C@@H]3C2)cc1	-1.51%
COc1ccc(-c2nc(C#N)c(N(C)C)o2)cc1S(=O)(=O)N1CCCC1	-0.773%
COc1ccccc1CNc1ccc2nncn2n1	10.4%
CCc1cc(=O)[nH]c(SCc2ccccn2)n1	-0.543%
CCSc1nnc(N2CCN(c3ccccc3)CC2)s1	-6.67%
O=C(C[C@@H]1COC[C@H]2CN(Cc3ccsc3)C[C@@H]12)N1CCCC1	1.64%
C[C@@H]1C[C@H]2CN(C(=O)C3=CCCCC3)C[C@H]2O1	7.18%
CCOC1CC2(CCN(C(C)=O)CC2)c2cc(F)ccc21 (stereo not drawn)	-143%
CCS(=O)(=O)N1CCOC2(COCCN(c3nccs3)C2)C1 (stereo not drawn)	7.4%
COCC1c2nnn(CC3CC3)c2CCN1C(=O)c1cnccn1 (stereo not drawn)	-140%
Cc1nc(-c2ccccc2F)sc1C(=O)N1CCN(C)CC1	21%
CSc1[nH]nc(NC(=O)c2cccnc2)c1C#N	-4.87%
Cc1nn(C)c2c(NCc3cccnc3)nc(C(C)C)nc12	10.5%
CCn1cc(S(=O)(=O)Nc2nc3c(s2)CCCC3)cn1	6.33%
COc1cc(NCc2ccncc2)c(-c2nn[nH]n2)cc1OC	7.91%
CCn1ccc(NC(=O)CN2C(=O)CC(C)(C)c3ccccc32)n1	-5.01%
CC(=O)N1CCCC(Cc2cnc(-n3ccnc3)cn2)C1 (stereo not drawn)	-21.7%
O=C(c1cncnc1)N1Cc2ccccc2OC2(CCOCC2)C1	-8.46%
CC(NC(=O)c1ccoc1)C(=O)N(C)Cc1cccc(C(F)(F)F)c1 (stereo not drawn)	-13.6%
CS(=O)(=O)c1ccc(NC(=O)NC2(c3cccc(F)c3)CC2)cc1	2.93%
COCCN(C)C(=O)Nc1cc2c(cc1SC)OCCO2	4.69%
CC(CN1CCOCC1)NC(=O)N1CCN(S(C)(=O)=O)CC1 (stereo not drawn)	0.243%

SMILES	cytotoxicity at 10 µM
Cc1noc(CNC(=O)NCCc2ccc(Cl)cc2)n1	6.93%
CCc1cc(=O)[nH]c(-c2ccc(NC(C)CN3CCOCC3)nc2)n1 (stereo not drawn)	-145%
Cc1sc2ccccc2c1S(=O)(=O)NCCNC(=O)C(C)C	-0.238%
CC(C)CCOc1ccc(C(C)NC(=O)CSCC(N)=O)cc1 (stereo not drawn)	10.5%
N#CC1COCCN1S(=O)(=O)c1ccc2ccccc2c1 (stereo not drawn)	6.45%
CC(C)C(=O)NS(=O)(=O)CCc1ccccc1	0.67%
CC(C)NC(=O)N1CCC[C@H]1C(=O)NCCCc1cnn(C)c1	0.00333%
O=C(NCCOc1ccc(Cl)cn1)Nc1ccccn1	9.05%
CC(NC(=O)CNC(=O)OC(C)(C)C)c1ccc(Cl)s1 (stereo not drawn)	2.99%
Cc1ccc(F)c(C(=O)NC2CCC(N3C(=O)CCC3=O)CC2)c1 (stereo not drawn)	-6%
Cc1nnc(NCC(c2ccco2)N2CCCC2)c(C#N)c1C (stereo not drawn)	-3.04%
O=C(CNC(=O)Nc1cccc(-c2nccs2)c1)NCCO	-2.77%
Cc1cc(NC(=O)NCCc2cscn2)nn1C	2.24%
CC(C)CCC(=O)Nc1ccc2oc(=O)n(CCN(C)C)c2c1	-9.15%
NC(=O)CCn1ccc(NC(=O)c2ccc(OCC3CC3)cc2)n1	5.48%
N#Cc1ccnc(N2CCN(CC(O)c3ccc(F)cc3F)CC2)c1 (stereo not drawn)	-0.626%
O=C(c1csc(-c2ccco2)n1)N1CCN2CCCCC2C1 (stereo not drawn)	5.6%
C=C(C)CN(CC)S(=O)(=O)c1ccccc1C#N	-17.1%
C[C@@H]1CN(c2ccc3c(Cl)ccnc3c2F)CC(C(N)=O)O1 (stereo partly drawn)	4.11%
O=C(Cc1csc(N2CCNC2=O)n1)NC(c1ccccc1)C1CC1 (stereo not drawn)	-136%
O=C(CNC(=O)C1CC1)NCCOc1cccc(Cl)c1Cl	5.04%
CN(C)c1ncc(CNS(=O)(=O)c2cc(F)ccc2Cl)n1C	6.69%
Clc1nc2ccccn2c1CNCC1CN(C2CC2)CCO1 (stereo not drawn)	-3.06%

SMILES	cytotoxicity at 10 µM
Cc1ccc(N2CCCC(N3CCN(CC(F)F)CC3)C2=O)cc1 (stereo not drawn)	1.66%
COc1cc(C(C#N)NC(=O)CC2=CCCCC2)cc(OC)c1OC (stereo not drawn)	3.2%
CC(CNS(=O)(=O)CCCC#N)c1ccsc1 (stereo not drawn)	3.02%
COc1ccc(C)c(NC(=O)NCc2cccc(N(C)C)n2)c1	6.13%
O=C(CNc1cccc(S(=O)(=O)C(F)F)c1)Nc1ccccc1	-48.4%
CC(=O)c1ccc(CNC(=O)c2cc(C)nn2C)nc1C	6.21%
CC(CN1CCOCC1)NC(=O)NCc1ccc(Cl)s1 (stereo not drawn)	1.23%
CN1CCCCC1c1nc(Cc2cccc(F)c2)no1 (stereo not drawn)	-161%
O=C1N(CCc2ccccc2)CCCC12CCN(C(CO)CO)C2 (stereo not drawn)	-3.25%
CC(C)Cc1noc(CN(C)c2ncccn2)n1	5.23%
CCOc1ncccc1Cn1cc(-c2cncnc2)nn1	2.38%
C[C@@H]1CN(C(=O)Cn2ccc3ncccc3c2=O)C[C@H](C)O1	-5.64%
COc1ccccc1OCCCc1cccc(C#N)n1	-5.62%
COCC(NC(=O)c1cnc(-c2ccncc2)nc1)c1ccnn1C (stereo not drawn)	-13.1%
CCNC(=O)[C@@H]1C[C@@H](N)CN1C(=O)c1cc2ccccc2[nH]1	-9.6%
CNC(=O)[C@@H]1C[C@H](N)CN1Cc1cc2cc(C)cc(C)c2[nH]c1=O	-1.72%
O=C1NCCN(CC2CCCCC2)C1CC(=O)N1CCc2n[nH]cc2C1 (stereo not drawn)	-3.76%
Cc1nc(-c2cccc(C(=O)O)c2)c[nH]1	-3.24%
CCC[C@@H]1CN(C(=O)CCc2ccco2)C[C@H]1NS(C)(=O)=O	-3.73%
COc1ccc(-n2ccnc2-c2cnc(N(C)C)nc2)cc1OC	-2.4%
CCn1ncnc1C(C)Nc1cc(C2CC2)ncn1 (stereo not drawn)	2.33%
O=C(NCCCc1ccc(F)cc1)c1ccc(N2CCOCC2)cc1	-4.45%
CSc1ncccc1C(=O)N1CCC2(CC1)OCCCC2O (stereo not drawn)	-7.16%

SMILES	cytotoxicity at 10 µM
COc1ccccc1OCc1cc(C(=O)N2CC(O)C2)n[nH]1	-1.02%
Cc1cccc(C(=O)NCc2ccc(CS(N)(=O)=O)cc2)n1	-1.07%
COc1ncccc1NC(=O)N(Cc1ccc(C(N)=O)cc1)C1CC1	6.66%
Cn1cc(CCN2CCOC(CNc3cccnn3)C2)cn1 (stereo not drawn)	2.11%
c1cnnc(NCC2CN(CC3CCOCC3)CCO2)c1 (stereo not drawn)	9.34%
CCc1nnc2n1CCN(CCC(=O)Nc1sccc1C#N)C2	-23%
CC(C)(C)OC(=O)N1CCC(C(=O)NCCNc2ncccn2)CC1	-10.3%
O=C(NCCNc1ncccn1)C1CCN(C(=O)N2CCCC2)CC1	-6.11%
COc1ccccc1C(=O)N1CCOCC1c1c(C)n[nH]c1C (stereo not drawn)	-8.72%
CC(O)CN1CCC(CNCc2ccccc2F)CC1 (stereo not drawn)	-11.4%
Cc1noc(C2CCN(C(=O)c3ccc(C(F)(F)F)nc3)CC2)n1	-6.16%
Cc1nnc2n1CCN(C(=O)c1cc(Cl)c(Br)[nH]1)C2	-4.31%
OC(CN1CCC(c2ccn[nH]2)CC1)c1cccc(C(F)(F)F)c1 (stereo not drawn)	-12.1%
Cc1cnn(CC2CCCN2C(=O)c2ccccc2-n2cnnn2)c1 (stereo not drawn)	-35.7%
Cc1cccc(-n2ncc(C(=O)NCC3CCS(=O)(=O)C3)c2C)c1 (stereo not drawn)	-20.3%
COCCCNC(=O)c1c(C)noc1C(C)C	-28.2%
CCOc1ncccc1CNC(=O)Nc1ccc(CC)cc1	-23.7%
O=C(CCOc1ccccc1Cl)N1CCN(c2cnccn2)CC1	-29.2%
Cc1nnc(CN2CCN(C(C)c3nc(C4CC4)no3)CC2)o1 (stereo not drawn)	-10.3%
O=c1n(CCSCc2ccccc2Br)nc2ccccn12	-3.95%
Cc1ccc(NC2CCN(C(=O)c3ccc(Cl)o3)CC2)nn1	-0.961%
CNc1nc(CNC(=O)Nc2ccccc2-c2noc(C)n2)cs1	-6.56%
CC(C)c1nc(CN2CCCN(Cc3nnc(C4CC4)o3)CC2)no1	-0.794%

SMILES	cytotoxicity at 10 µM
CC(NC(N)=O)C(=O)N1CCCN(Cc2nccn2C(C)C)CC1 (stereo not drawn)	1.95%
CCn1cnnc1CNC(=O)c1cc(Cl)ccc1O	2.17%
Cc1ccc(NC(=O)N2CCC(NC(=O)c3ccc(C)o3)CC2)cc1	0.385%
O=C(C1CCC1)N1CCC2(CCNCC2)C1	-3.39%
N#CC1(C(=O)NCC2CCC3(CCNCC3)O2)CC1 (stereo not drawn)	-5.22%
Cc1ccc(CN2CCOCC3(CCN(Cc4cccs4)C3)C2)o1 (stereo not drawn)	-5.61%
CC(C)CN1CCC2(CC1)C(=O)Nc1ccc(C(=O)N(C)C)cc12	-1.18%
O=C(c1cccnc1)N1CCCC2(CCN(c3ccsc3)C2=O)C1 (stereo not drawn)	-1.29%
Cc1nnc(N2CCCC3(CN(c4ccccn4)CCO3)C2)o1 (stereo not drawn)	-98.8%
c1ccc(OCC2CC3(CCN(c4ncccn4)CC3)CO2)nc1 (stereo not drawn)	0.485%
CN(C)CCN1CCN(Cc2nccs2)Cc2cccnc21	-1.08%
c1cncc(CN2CCC3(CC2)CC(c2cccnc2)CO3)c1 (stereo not drawn)	0.851%
CC(C)CCN1CCc2cc(C(=O)N(C)C)c(NCC3CC3)nc2CC1	4.71%
Cc1oncc1C(=O)N[C@@H]1CN(c2ncccn2)C[C@@H]2CCCO[C@@H]21	6.21%
O=C(O)c1c(-c2cccnc2)ncc2c1CCN(Cc1ccccn1)C2	-1.43%
CC(C)(C)c1n[nH]cc1CNCC1CCN(CC(F)(F)F)C1 (stereo not drawn)	3.5%
O=C(NCC1COCc2c(-c3ccncc3)nnn2C1)[C@H]1CCCO1 (stereo partly drawn)	1.9%
Cn1cc(N2CC3(CCN(Cc4cccs4)CC3)OCC2=O)cn1	-8.13%
Cc1ccc(CN2CCC3(CC2)CCN(Cc2ccoc2)CC3)cc1	3.47%
O=C(c1ccoc1)N1CCO[C@]2(CCC[C@H]2COCc2cccnc2)C1	4.58%
COc1cccc(-n2cc3[nH]c(=O)n(C(C)C)n3c2=O)c1	-7.32%
